{"data": "Published values from different studies", "target": "Serine/threonine-protein kinase 32C (STK32C, Homo sapiens, UniProt Q86UX6)", "note": "Protocols differ between the studies behind these lines."}
{"SMILES": "CN(c1nccc(-c2cnn3ncccc23)n1)C1CC1", "observed": "binding", "concentration": "1 µM", "remaining binding [%]": 70}
{"SMILES": "COc1cc(-c2cn(C3CCc4c(F)cccc4N(CC(F)(F)F)C3=O)nn2)ccc1-n1cnc(C)c1 (centres unmarked)", "observed": "cell-free assay", "method": "competition with immobilised ligand", "concentration": "1 µM", "remaining binding [%]": 100}
{"SMILES": "CN(C)c1nccc(-c2cnn3ncccc23)n1", "observed": "binding", "concentration": "1 µM", "remaining binding [%]": 100}
{"SMILES": "N#Cc1ccccc1CSc1nnc2c(n1)[nH]c1ccccc12", "observed": "binding", "method": "competition with immobilised ligand", "concentration": "10 µM", "remaining binding [%]": 83}
{"SMILES": "COc1ncc2cc3ccccc3nc2c1C#N", "observed": "cell-free assay", "method": "competition with immobilised ligand", "concentration": "5 µM", "remaining binding [%]": 100}
{"SMILES": "CC1CCCN1c1nccc(-c2cnn3ncccc23)n1 (centres unmarked)", "observed": "binding", "concentration": "1 µM", "remaining binding [%]": 100}
{"SMILES": "C=CC(=O)N1CCC(C(=O)NCC(=O)N2CCN(c3nc(-c4cnc(N)nc4C(F)F)nc(N4CCOCC4)n3)CC2)CC1", "observed": "binding", "method": "competition with immobilised ligand", "concentration": "1 µM", "remaining binding [%]": 99}
{"SMILES": "COc1cnc(Nc2cccc(S(N)(=O)=O)c2)nc1N1CCN(c2ccccc2)C(=O)C1", "observed": "binding", "method": "competition with immobilised ligand", "concentration": "1 µM", "remaining binding [%]": 100}
{"SMILES": "CNC(=O)Nc1ccc2c(c1)[C@@]1(CC2)OC(=O)N(CC(=O)N(Cc2ccc(F)cc2)[C@@H](C)C(F)(F)F)C1=O", "observed": "cell-free assay", "method": "competition with immobilised ligand", "concentration": "1 µM", "remaining binding [%]": 100}
{"SMILES": "O=C(c1ccc(Nc2ncc(Cl)c(-c3ccc(Cl)s3)n2)cc1)N1CCC(N2CCCC2)CC1", "observed": "binding", "method": "competition with immobilised ligand", "concentration": "1 µM", "remaining binding [%]": 100}
{"SMILES": "Cc1c(NC(=O)c2cc(C(N)=O)nc3cc(F)ccc23)c(C(F)(F)F)nn1Cc1ccc(C#N)cc1", "observed": "binding", "method": "competition with immobilised ligand", "concentration": "1 µM", "remaining binding [%]": 69}
{"SMILES": "N[C@H]1CCN(c2nccc(-c3cnn4ncccc34)n2)C1", "observed": "binding", "concentration": "1 µM", "remaining binding [%]": 97}
{"SMILES": "O=C(NCc1ncc(C(F)(F)F)cc1Cl)c1ccc2c(c1)C1(CCS(=O)(=O)CC1)[C@@H](C1CC1)N2S(=O)(=O)c1ccc(F)cc1", "observed": "cell-free assay", "method": "competition with immobilised ligand", "concentration": "1 µM", "remaining binding [%]": 100}
{"SMILES": "C[C@@H]1CCN(c2nccc(-c3cnn4ncccc34)n2)C1", "observed": "binding", "concentration": "1 µM", "remaining binding [%]": 83}
{"SMILES": "CC1=C(C#N)C(c2ccc3c(c2)c(NC(=O)c2ccccc2C)nn3C)C(C#N)=C(C)N1", "observed": "cell-free assay", "method": "competition with immobilised ligand", "concentration": "1 µM", "remaining binding [%]": 79}
{"SMILES": "C[C@@H]1CN(c2ccc3ncc(-c4ccc5[nH]nc(C6CC6)c5c4)n3n2)C[C@H](C)O1", "observed": "binding", "method": "competition with immobilised ligand", "concentration": "50 nM", "remaining binding [%]": 85}
{"SMILES": "O=C(NCCCN1CCOCC1)c1ccc(Nc2nccc(-c3cc4ccccc4s3)n2)cc1", "observed": "binding", "method": "competition with immobilised ligand", "concentration": "1 µM", "remaining binding [%]": 92}
{"SMILES": "O=C(N[C@H]1CCCCC/C=C\\C2C[C@@]2(C(=O)O)NC(=O)[C@@H]2C[C@@H](Oc3ccncc3)CN2C1=O)OC1CCCC1 (some centres unmarked)", "observed": "binding", "method": "competition with immobilised ligand", "concentration": "1 µM", "remaining binding [%]": 100}
{"SMILES": "Cc1cnc(Nc2ccc(C(=O)N3CCC(N4CCCC4)CC3)cc2)nc1-c1cc2ccccc2s1", "observed": "binding", "method": "competition with immobilised ligand", "concentration": "1 µM", "remaining binding [%]": 100}
{"SMILES": "COc1cnc(Nc2cccc(S(N)(=O)=O)c2)nc1N1CCN(c2ccccc2)CC1", "observed": "binding", "method": "competition with immobilised ligand", "concentration": "1 µM", "remaining binding [%]": 100}
{"SMILES": "COc1ccnn2ncc(-c3ccnc(N(C)C)n3)c12", "observed": "binding", "concentration": "1 µM", "remaining binding [%]": 80}
{"SMILES": "O=C(Nc1c[nH]nc1C(=O)NC1CCNCC1)c1cc(F)cc(F)c1", "observed": "binding", "method": "competition with immobilised ligand", "concentration": "1 µM", "remaining binding [%]": 97}
{"SMILES": "F[C@@H]1CCN(c2nccc(-c3cnn4ncccc34)n2)C1", "observed": "binding", "concentration": "1 µM", "remaining binding [%]": 89}
{"SMILES": "Cc1c[nH]c2nccc(Oc3c(F)cc(Nc4cc(Cl)nc(N)n4)cc3F)c12", "observed": "cell-free assay", "method": "competition with immobilised ligand", "concentration": "0.1 µM", "remaining binding [%]": 93}
{"SMILES": "FC(F)(F)Oc1cccc(-c2cnc3ccc(-c4ccncc4)nn23)c1", "observed": "binding", "method": "competition with immobilised ligand", "concentration": "5 µM", "remaining binding [%]": 89}
{"SMILES": "Nc1ncc2c(n1)-c1c([nH]c3ccc(C#CC4CC4)cc13)CCCC2", "observed": "binding", "method": "competition with immobilised ligand", "concentration": "1 µM", "remaining binding [%]": 100}
